One experiment has as its system TM90C6B strain. The experiment is described as follows: Growth inhibition, TM90C6B strain. The conditions noted are these: TM90C6B strain (atovaquone resistant). It counts as cell-based, Plasmodium falciparum.
Experiment [1] relates to P. falciparum CYTb^G33V strain. The experiment is described as follows: Growth inhibition, P. falciparum CYTb^G33V mutant strain. The class given is cell-based, Plasmodium falciparum.
For another experiment, the target named is recombinant human DHODH (Homo sapiens, UniProt Q02127). Briefly: Human DHODH biochemical assay. In outline: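 Recombinant human DHODH at 13 nM was tested against a 20-point inhibitor dilution series. Reactions contained 1 mM L-dihydroorotate (excess), 100 µM dodecylubiquinone as electron acceptor and 60 µM 2,6-dichloroindophenol as indicator, in 50 mM Tris-HCl pH 8.0, 150 mM KCl and 0.1% Triton X-100. Reactions ran 20 min at 25 °C and were read at OD600.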
Sequence of recombinant human DHODH (Q02127 whole entry): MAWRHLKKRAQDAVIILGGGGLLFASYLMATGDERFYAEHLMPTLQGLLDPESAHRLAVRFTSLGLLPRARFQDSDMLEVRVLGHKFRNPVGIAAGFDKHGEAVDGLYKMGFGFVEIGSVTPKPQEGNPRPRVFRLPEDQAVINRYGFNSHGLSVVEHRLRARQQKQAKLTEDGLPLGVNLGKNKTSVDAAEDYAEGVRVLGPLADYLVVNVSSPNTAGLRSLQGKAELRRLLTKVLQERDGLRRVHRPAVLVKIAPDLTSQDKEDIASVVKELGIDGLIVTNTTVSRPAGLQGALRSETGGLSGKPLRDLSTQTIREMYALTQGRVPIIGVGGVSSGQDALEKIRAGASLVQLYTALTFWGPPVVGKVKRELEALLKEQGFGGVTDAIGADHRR

In the next experiment the test system is P. falciparum Dd2. Briefly: In vitro P. falciparum blood-stage growth inhibition assay. The class given is cell-based, Plasmodium falciparum. The settings on record: read-out: EC50, asexual blood stages; in vitro.
The test system of experiment [2] is PfscDHODH (P. falciparum line expressing S. cerevisiae DHODH). The experiment is described as follows: Growth inhibition, PfscDHODH transgenic line. The settings on record: relative to Dd2. It counts as cell-based, Plasmodium falciparum. In short, it runs like this:
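Asexual blood-stage parasites were cultured to 3–8% parasitaemia, counted on Giemsa smears, and diluted in medium to 2.0% parasitaemia and 2.0% haematocrit. This suspension was added to compound dispensed from DMSO, giving a final 1% parasitaemia and 1% haematocrit, with mefloquine as control. Plates were incubated for 72 h at 37 °C. Growth was read by SYBR Green I fluorescence in Tris/EDTA/saponin/Triton X-100 lysis buffer.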

For experiment [3], the system named is P. berghei (ANKA) liver stage. Briefly: In vitro P. berghei liver-stage assay. The class given is cell-based, Plasmodium berghei. The conditions noted are these: read-out: EC50, liver stages; in vitro. In outline:
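HepG2 cells (~17,500 per well, in duplicate) were cultured 18–24 h, then the medium was exchanged and compound added. After 1 h, 4,000 P. berghei ANKA GFP–luc sporozoites per well were added, freshly dissected from A. stephensi mosquitoes. Plates were spun 10 min at 1,000 r.p.m. and incubated 48 h at 37 °C. Parasite load was read by Bright-Glo luminescence.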

Entries after “also recorded” stand apart in the source; their conditions may differ.

A word on the EC50: it is the concentration at which the effect is half-maximal.

In the case of `CCCNC(=O)N1[C@H](C#N)[C@H](c2ccc(C#Cc3cccc(F)c3)cc2)[C@H]1CO` [BRD7539], the Change in potency entry (with TM90C6B strain; in experiment [1]) was “unaffected” in each case. Further, the “Inhibition of human DHODH orthologue” value at recombinant human DHODH is reported as “no inhibition”. Besides, the values for the EC50 (in the experiment on P. falciparum Dd2; in experiment [3]) were 10 nM and 15 nM, respectively. Besides, the “Potency against PfscDHODH” value in experiment [2] is on record as “markedly reduced potency; also recorded: selectively reduced potency”.

These data come from article PMC5515376 (Nature, 2016).
